The values below come from ChEMBL document CHEMBL4145604, “Jizanpeptins, Cyanobacterial Protease Inhibitors from a Symploca sp. Cyanobacterium Collected in the Red Sea” (J Nat Prod, 2018).

One experiment addresses Trypsin (Homo sapiens, UniProt P07477+P07478+P35030). Description: Inhibition of trypsin (unknown origin) assessed as reduction in conversion of N-benzoyl-L-arginine ethyl ester hydrochloride to N-benzoyl-L-arginine incubated for 5 mins measured for 30 secs by spectrophotometric method. It counts as protein assay.
The subject of another experiment is NCI-H460. Description: Antiproliferative activity against human NCI-H460 cells up to 3 uM after 72 hrs by MTT assay. It counts as functional, cell-based. The gist of the method:
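NCI-H460 cells exposed for 72 h to 30 nM–3 μM compound from DMSO stocks, final DMSO 0.1%; apratoxin A (30 nM) positive control; MTT viability end-point, vehicle-treated cells set as 100%.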
A general note: Tetrazolium assays rely on reduction of a dye to a coloured formazan, in cell work by metabolically active cells.

Experiment [1] is filed under the species Homo sapiens. Description: (§1) Inhibition of chymotrypsin (unknown origin) assessed as reduction in conversion of N-benzoyl-L-tyrosine ethyl ester to N-benzoyl-L-tyrosine incubated for 3 mins measured for 30 secs by spectrophotometric method.
Experiment [2] in a line: as §1. The arrangement: species or system Homo sapiens.
The next experiment deals with HeLa. Description: Antiproliferative activity against human HeLa cells up to 3 uM after 72 hrs by MTT assay. It counts as functional, cell-based.
The species entered for experiment [3] is Homo sapiens. The experiment is described as follows: Selectivity ratio of IC50 for chymotrypsin (unknown origin) to IC50 for trypsin (unknown origin).

The structures appear in SMILES notation. Calls of active or inactive are those of the source. No cut-off for these calls is given here. *1 amine or outer side, *2 acyl side, *3 side chain or, on linkers, in order; H or OH if unused. Where a SMILES comes first, the peptide text is derived from it. Bridges are numbered along the chain shown (N, C = ends). [ ]: non-standard residue; d: D form. The star is where a group is joined. Ahp(3S,6R)alloIle = CC[C@@H](C)[C@@H](C(=O)[*:2])N1C(=O)[C@@H](N[*:1])CC[C@H]1O; Propanoyl(2R-OMe,3-OSO3H) = CO[C@H](COS(=O)(=O)O)C(=O)*; NMeTyr(3-Br,OMe) = CN[C@@H](Cc1ccc(OC)c(Br)c1)C(=O)O; Cit = NC(=O)NCCC[C@H](N)C(=O)O; Butyryl = CCCC(=O)*

For `CCCC(=O)N[C@H](CCC(N)=O)C(=O)N[C@@H]1C(=O)N[C@@H](CCCNC(N)=O)C(=O)N[C@H]2CC[C@@H](O)N(C2=O)[C@@H]([C@H](C)CC)C(=O)N(C)[C@@H](Cc2ccc(OC)c(Br)c2)C(=O)N[C@@H](C(C)C)C(=O)O[C@@H]1C` (Butyryl-[dQ]T[Cit][Ahp(3S,6R)alloIle][NMeTyr(3-Br,OMe)]V; ester 2-C), the inhibition result at Trypsin and in the experiment listed under Homo sapiens [1] was “Active” in each case. In addition, the result with NCI-H460 was Active.

As a reminder, the IC50 is the midpoint of a concentration-inhibition curve. `CC[C@@H](C)[C@H]1C(=O)N(C)[C@@H](Cc2ccc(OC)c(Br)c2)C(=O)N[C@@H]([C@@H](C)CC)C(=O)O[C@H](C)[C@H](NC(=O)[C@@H](NC(=O)[C@@H](COS(=O)(=O)O)OC)C(C)C)C(=O)N[C@@H](CCCCN)C(=O)N[C@H]2CC[C@@H](O)N1C2=O`: the IC50 at Trypsin stood at 72 nM; in experiment [2] it was 1400 nM. Also, the outcome in the experiment on NCI-H460 and in the experiment with HeLa was inactive. Further, the Ratio IC50 in the experiment filed under Homo sapiens [3] turned out to be 19.

In the case of `CC[C@@H](C)[C@H]1C(=O)N(C)[C@@H](Cc2ccc(OC)c(Br)c2)C(=O)N[C@@H]([C@@H](C)CC)C(=O)O[C@H](C)[C@H](NC(=O)[C@@H](NC(=O)[C@@H](COS(=O)(=O)O)OC)[C@@H](C)CC)C(=O)N[C@@H](CCCCN)C(=O)N[C@H]2CC[C@@H](O)N1C2=O` ({Propanoyl(2R-OMe,3-OSO3H)}-ITK[Ahp(3S,6R)alloIle][NMeTyr(3-Br,OMe)]I; ester 2-C), the IC50 at Trypsin was 1000 nM; in experiment [2], above 10000 nM. Moreover, the outcome in the experiment on NCI-H460 and in the experiment on HeLa was inactive. Besides, in the experiment filed under Homo sapiens [3], the Ratio IC50 fell in the range of 10 to 66.

In the case of `CC[C@@H](C)[C@H]1C(=O)N(C)[C@@H](Cc2ccc(OC)c(Br)c2)C(=O)N[C@@H]([C@@H](C)CC)C(=O)O[C@H](C)[C@H](NC(=O)[C@H](NC(=O)[C@@H](COS(=O)(=O)O)OC)C(C)C)C(=O)N[C@@H](CCCNC(=N)N)C(=O)N[C@H]2CC[C@@H](O)N1C2=O`, the IC50 was 150 nM at Trypsin and above 10000 nM in experiment [2]. The outcome with NCI-H460 and in the experiment on HeLa was inactive. In the experiment listed under Homo sapiens [3], the Ratio IC50 fell in the range of 10 to 66.

For the compound `CC[C@@H](C)[C@H]1C(=O)N(C)[C@@H](Cc2ccc(OC)c(Br)c2)C(=O)N[C@@H]([C@@H](C)CC)C(=O)O[C@H](C)[C@H](NC(=O)[C@H](NC(=O)[C@@H](COS(=O)(=O)O)OC)C(C)C)C(=O)N[C@@H](CCCCN)C(=O)N[C@H]2CC[C@@H](O)N1C2=O`, the IC50 on Trypsin was 190 nM; in experiment [2], above 10000 nM. Moreover, the outcome in the experiment with NCI-H460 and in the experiment with HeLa was inactive. In addition, in the experiment filed under Homo sapiens [3], the Ratio IC50 is 10 to 66.

`CC[C@@H](C)[C@H]1C(=O)N(C)[C@@H](Cc2ccc(OC)c(Br)c2)C(=O)N[C@@H]([C@@H](C)CC)C(=O)O[C@H](C)[C@H](NC(=O)[C@H](NC(=O)[C@H](O)COS(=O)(=O)O)C(C)C)C(=O)N[C@@H](CCCCN)C(=O)N[C@H]2CC[C@@H](O)N1C2=O`: the results for the IC50 (on Trypsin; in experiment [2]) were 160 nM and above 10000 nM, respectively. Further, the outcome in the experiment on NCI-H460 and in the experiment on HeLa was inactive. Also, in the experiment listed under Homo sapiens [3], the Ratio IC50 fell in the range of 10 to 66.
